Compounds with a hit are over-represented: about 1.8% of the library has one in this group of screens.
SKN-1 inh: suppressors of acrylamide-induced Pgst-4::GFP reporter in worms, primary screen, SKN-1 inhibitor project, whole organism, uHTS, GFP/RFP fluorescence ratio, strain VP596; C. elegans VP596 Pgst-4::GFP/RFP ratio, 24 h; inhibition, % at 21.8 µM; 360,000 compounds, 0.49% hits;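 active means interference check ratio from 0.5 to 1.5 plus GFP to RFP signal ratio inhibition reaching or exceeding a fixed threshold, cut at about 30% in these data, passing the limit was not always enough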
DAGLB inhibitor: DAGLB lipase inhibitors, primary screen, biochemical, fluorescence, HTS. 340,000 compounds, 0.059% hits. HEK293T DAGLB membrane lysate, EnzChek fluorogenic substrate. inhibition, % at 5.17 µM; in the data active means inhibition above about 34%;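 further: 0% = enzyme with vehicle and 100% = wells lacking enzyme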
Target sequence (Q8NCG7 whole entry, looked up): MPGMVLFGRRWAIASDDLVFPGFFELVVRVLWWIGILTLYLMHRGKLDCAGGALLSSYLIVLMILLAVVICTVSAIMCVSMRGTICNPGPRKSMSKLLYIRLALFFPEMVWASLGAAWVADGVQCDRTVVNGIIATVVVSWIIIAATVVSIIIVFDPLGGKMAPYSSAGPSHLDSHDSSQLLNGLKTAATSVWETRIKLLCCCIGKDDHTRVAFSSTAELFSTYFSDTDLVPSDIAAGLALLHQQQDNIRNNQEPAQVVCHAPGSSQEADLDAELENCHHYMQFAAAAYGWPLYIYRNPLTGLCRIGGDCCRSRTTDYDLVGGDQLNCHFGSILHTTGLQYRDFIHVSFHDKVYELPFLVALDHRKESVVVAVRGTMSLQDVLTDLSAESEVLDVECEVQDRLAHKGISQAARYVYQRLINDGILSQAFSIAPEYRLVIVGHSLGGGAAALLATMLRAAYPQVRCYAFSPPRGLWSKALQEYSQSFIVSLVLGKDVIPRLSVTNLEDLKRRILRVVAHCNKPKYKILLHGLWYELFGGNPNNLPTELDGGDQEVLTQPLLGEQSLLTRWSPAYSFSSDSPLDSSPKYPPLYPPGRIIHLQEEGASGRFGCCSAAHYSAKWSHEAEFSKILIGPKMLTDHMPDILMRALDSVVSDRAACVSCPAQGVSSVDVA
iPSC survival up: enhancers of single-cell hiPSC survival, primary screen, ATPlite luminescence; 360,000 compounds, 0.044% hits; 100% = ROCK inhibitor wells, 0% = DMSO; survival enhancement, % at 20 µM; in the data active means survival enhancement above about 18%;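 further: cells exposed to compounds for 16 hours before the ATP read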
MT1-MMP act inh: blockers of MT1-MMP proenzyme processing, primary screen, HT1080 RFP-PRO-GFP cells, GFP/RFP fluorescence | Matrix metalloproteinase-14 (Homo sapiens), P50281 | GFP/RFP ratio fluorescence, overnight; percent of plate control window, DMSO zero | GFP/RFP ratio change, % at 20 µM | 360,000 compounds, 0.061% hits | AID 651647, 2012;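 active means GFP/RFP ratio change of at least 30% with cell ATP level not reduced by more than half and red fluorescence within 50% of control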
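Assay system – RFP-PRO-GFP reporter HT1080 cells · Compound dosing – single dose of 20 µM compound, 1% DMSO final · Incubation – overnight compound exposure at 37 °C · Measure – GFP/RFP fluorescence ratio · Benchmarks – DMSO wells and RFP-L50D-GFP cells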
rRNA inh HTS: reduced GFP signal of wild-type E. coli, primary screen, bacterial rRNA inhibitor project, GFP/RFP fluorescence, OD600, single point. 350,000 compounds, 1.6% hits. GFP signal change (wild-type ribosome), % (concentration not given with the values). E. coli WT GFP vs humanized-ribosome RFP mutants, 24 h; hits give low values; DMSO median 0, no signal -100. AID 720706, 2013;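 active means significant combined selectivity score with lowered wild-type GFP, culture density cut under 30%, mutant RFP and density less affected; inactive means any of these conditions unmet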
Cneo AK release: Cryptococcus neoformans cell lysis inducers, primary screen, AK release luminescence, single concentration. C. neoformans lysis, adenylate kinase release luminescence, 4 h; normalised: neutral wells 0, clomiphene wells 100. lysis activity, % at 15 µM. 360,000 compounds, 0.2% hits;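 active means mean lysis activity across replicates of at least 80%, whatever share of replicates individually reach that level; inactive means mean lysis activity below 80%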
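Assay system: C. neoformans cells. Amount: yeast cell density of 5 × 10^6 cells/mL. Technique: AK luminescence. Buffer or medium: YPD. Times: static 4 h at 37 °C with compound, 1 h detection. Dosing: single-point compound dose. Read-out: lysis from increased AK signal.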
* hit, by the source's call; nt = not tested or not shown.

SMILES | SKN-1 inh | DAGLB inhibitor | iPSC survival up | MT1-MMP act inh | rRNA inh HTS | Cneo AK release
O=C(c1cccnc1)n1nc(NCc2ccccc2)nc1NCc1ccccc1 | 10.0 | -0.5 | -0.2 | 2.8 | -35.2* | 4.3
CCc1ccc(NC2=CC(=O)C(=O)c3ccccc32)cc1 | 6.4 | 15.5 | -0.3 | 3.3 | -24.4* | nt
Oc1cccc(C=NN=C2c3ccccc3-c3ccccc32)c1 | 0.8 | 4.5 | 7.8 | -0.7 | -33.9* | nt
Cc1noc(C)c1S(=O)(=O)N(C)C[C@@H]1OCCCC[C@H](C)Oc2ccc(NC(=O)C3CCCCC3)cc2C(=O)N([C@@H](C)CO)C[C@H]1C | nt | nt | nt | nt | -2.6 | 1.0
CCN(CC)c1ccc(C=C2C(=O)OC3(CCCCC3)OC2=O)cc1 | 33.1 | 1.6 | 1.7 | 0.7 | 9.2 | nt
C(=Nn1cnnc1)c1ccc2c(c1)CCC2 | 0.1 | -0.2 | -0.4 | 2.3 | 6.0 | 81.8*
COc1ccc(Cn2c(-c3ccc(Br)cc3)c[n+]3ccccc23)cc1 | 11.2 | -0.5 | -2.8 | -13.7 | -30.4* | 0.4
CS(=O)(=O)c1ccc(NC(=O)C2CCCN(C(=O)c3ccc(Cl)cc3)C2)cc1 (stereo not drawn) | -13.8 | -1.4 | -0.2 | -2.4 | -2.4 | 2.2
Cc1cccc(-c2ccc([C@H]3[C@H](CO)N4CCCCN(C(=O)c5ccc6c(c5)OCO6)C[C@@H]34)cc2)c1 | nt | nt | nt | nt | -59.0 | 91.0*
Oc1ccc(Cl)cc1C1=NCCNC(C(F)(F)C(F)F)=C1 | 6.7 | 8.0 | -0.5 | -5.3 | -22.1* | -1.5
O=C(Cc1ccccc1)N1CC[C@@H]2[C@H]1c1cc(Br)ccc1N[C@@H]2CO | nt | nt | nt | nt | -3.6 | -0.7
Cc1occc1-c1nnc(SCC(=O)Nc2ccccc2-c2ccccc2)n1C | -11.6 | 3.4 | -1.1 | -1.6 | nt | 1.0
Cc1ccc(OC(=O)CCC(=O)Oc2ccc(C)cc2C)c(C)c1 | -7.5 | -19.8 | 0.7 | 7.6 | -6.1 | -0.3
Cn1ccc(/C=N/N=C2/NC(=O)CS2)n1 | 16.0 | -1.9 | 0.5 | -1.0 | -43.2* | -1.6
Cc1cccc(NC(=O)c2cccc(C(=O)Nc3cccc(C)n3)c2)n1 | 3.4 | -3.2 | -0.6 | -3.2 | -3.1 | -4.4
CCOc1ccc(CCNC(=O)c2ccc(CS(=O)Cc3ccc(Cl)cc3)o2)cc1 (stereo not drawn) | -2.2 | -1.3 | -0.2 | -0.2 | -6.0 | -0.7
CCOC(=O)c1sc2ncc([N+](=O)[O-])cc2c1N | 5.5 | -0.1 | -0.3 | 1.9 | -36.2* | nt
O=C(C1CCCC1)N1CC(=O)N2[C@H](C1)[C@H](c1ccc(-c3cccnc3)cc1)[C@@H]2CO | nt | nt | nt | nt | 5.7 | nt
O=C(Nc1nc(-c2cccs2)cs1)c1ccc(Cl)cc1 | 30.2 | -3.9 | -2.1 | -8.7 | nt | -4.9
COc1ccccc1-c1ccc(SCc2ccc(F)cc2)nn1 | 9.6 | -4.8 | -0.1 | -0.8 | -30.7* | nt
O=C1NC(=Nc2ccc(O)cc2)S/C1=C\C=C\c1ccco1 | -4.9 | 5.7 | -0.7 | -0.2 | -24.2* | nt
C[C@@H]1CN([C@@H](C)CO)C(=O)c2cc(NC(=O)Nc3ccc(F)cc3)ccc2O[C@H]1CN(C)C(=O)Nc1ccccc1 | nt | nt | nt | nt | 1.2 | -1.1
CO[C@@H]1CN(C)C(=O)c2ccc(NC(=O)NC(C)C)cc2OC[C@@H](C)NC[C@@H]1C | nt | nt | nt | nt | -0.3 | -1.8
COc1ccccc1NC(=O)N[C@@H]1CC[C@@H](CCn2cc(C3(O)CCCC3)nn2)O[C@H]1CO | nt | nt | nt | nt | 2.9 | 94.3*
CN(C)S(=O)(=O)c1cccc2c1C(=O)c1ccccc1C2=O | -2.7 | -4.8 | 1.6 | 0.9 | 10.1 | nt
SMILES | SKN-1 inh | DAGLB inhibitor | iPSC survival up | MT1-MMP act inh | rRNA inh HTS | Cneo AK release
COCC(=O)Nc1ccc2c(c1)[C@@H]1C[C@@H](CC(=O)NCc3ccccc3OC)O[C@H](CO)[C@@H]1O2 | nt | nt | nt | nt | 1.1 | -8.1
O=C(C[C@@H]1C=C[C@@H](NC(=O)CCN2CCCCC2)[C@H](CO)O1)NCc1ccc(Cl)c(Cl)c1 | nt | nt | nt | nt | -1.2 | -1.4
Cc1cccc(S(=O)(=O)N2CCCCN3[C@H](C2)[C@H](c2ccc(C#CC(C)C)cc2)[C@@H]3CO)c1 | nt | nt | nt | nt | 4.8 | -1.2
C[C@@H]1CCCCO[C@@H](CN(C)Cc2ccncc2)[C@@H](C)CN([C@@H](C)CO)C(=O)c2cc(NC(=O)CCCN(C)C)ccc2O1 | nt | nt | nt | nt | 1.4 | 55.6
Cn1nnnc1Sc1ncnc2scc(-c3ccccc3C(F)(F)F)c12 | 9.4 | 0.5 | -0.7 | 1.4 | -17.9* | -1.5
COC(=O)/C=C/c1cccc([C@H]2[C@@H]3C=CC[C@@H](C)[C@@H]3C(=O)N2Cc2ccccc2)c1 | -9.8 | -7.0 | -1.6 | -6.5 | -19.0* | -1.8
O=S(=O)(N[C@@H]1CC[C@@H](CCn2cc(-c3ccccc3F)nn2)O[C@H]1CO)c1ccc(F)cc1 | nt | nt | nt | nt | -1.9 | nt
CCCn1c(=S)[nH]c2cc(C(=O)N(CCO)Cc3ccccc3)ccc2c1=O | 8.0 | 1.6 | 0.1 | 3.0 | -29.6* | -2.8
COC(=O)c1cc(NC(=O)c2cccc([N+](=O)[O-])c2C)ccc1Cl | 6.2 | -2.5 | -0.7 | 11.1 | -25.2* | 2.8
[N-]=[N+]=NCc1ccccc1C[C@]1(C(=O)N2CCOCC2)COC(c2ccc(OCCCO)cc2)=N1 | nt | nt | nt | nt | nt | 49.5
CN1C(=O)OC(C)(CCc2ccccc2)C1(C)O (stereo not drawn) | 13.0 | -6.4 | -1.5 | 3.6 | nt | 2.2
C/C=C/c1ccc2c(c1)O[C@H](CN(C)C(=O)C1CCCCC1)[C@H](C)CN([C@@H](C)CO)S2(=O)=O | nt | nt | nt | nt | -7.0 | -0.3
CCC(=O)N1CC(=O)N2[C@H](CO)[C@H](c3ccc(C#CCc4ccccc4)cc3)[C@H]2C1 | nt | nt | nt | nt | 4.2 | nt
CNc1cc([N+](=O)[O-])ccc1OCc1ccccc1 | 10.6 | 5.3 | 0.7 | 0.8 | 0.3 | -7.0
COCCCNC(=O)CN(CCc1ccccc1)S(=O)(=O)c1ccc(OC)cc1 | 3.6 | 1.0 | 2.1 | 0.1 | -23.9* | nt

Screening results deposited in PubChem BioAssay by several laboratories.
